AI-2 QS mod: modulates the Vibrio harveyi AI-2 quorum sensing system | activity change, % at 7.5 µM | 300,000 compounds, 0.4% hits | Vibrio harveyi JMH597 AI-2 luminescence/OD600 ratio, 9 h; hits give low values; strain lacks LuxN and CqsS sensors; 0 = neutral-control median; in the data active means activity change below about -75%, passing the limit was not always enough;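 further: luminescence divided by OD600 gain over 9 h not by final OD600 alone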
HTR2A ag: mouse HTR2A agonism via beta-arrestin recruitment; CHO-K1 mHTR2A beta-arrestin complementation, luminescence; percent of 30 µM serotonin response; activation, % at 7.6 µM; 360,000 compounds, 0.66% hits; AID 624169;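 active means activation above a run cutoff, the mean activation of all tested compounds plus 3 SD, cut at about 14% in these data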;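 further: 0% = plate median of compound wells and 100% = 30 µM serotonin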
MsrA inhibitor: bovine MsrA inhibition; purified bovine MsrA, absorbance read-out; inhibition, % at 15.5 µM; 360,000 compounds, 0.75% hits; in the data active means inhibition above about 4.5%;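 further: 0% = vehicle wells with enzyme and 100% = reference inhibitor wells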
AHR act: human AHR activation | P35869 | 320,000 compounds, 2.5% hits | AID 2796 | AHR-responsive luciferase reporter cells, luminescence | activation, % at 5 µM; in the data active means activation above about 47%;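 further: 0% = vehicle wells and 100% = reference agonist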
Target sequence (P35869 whole entry, looked up): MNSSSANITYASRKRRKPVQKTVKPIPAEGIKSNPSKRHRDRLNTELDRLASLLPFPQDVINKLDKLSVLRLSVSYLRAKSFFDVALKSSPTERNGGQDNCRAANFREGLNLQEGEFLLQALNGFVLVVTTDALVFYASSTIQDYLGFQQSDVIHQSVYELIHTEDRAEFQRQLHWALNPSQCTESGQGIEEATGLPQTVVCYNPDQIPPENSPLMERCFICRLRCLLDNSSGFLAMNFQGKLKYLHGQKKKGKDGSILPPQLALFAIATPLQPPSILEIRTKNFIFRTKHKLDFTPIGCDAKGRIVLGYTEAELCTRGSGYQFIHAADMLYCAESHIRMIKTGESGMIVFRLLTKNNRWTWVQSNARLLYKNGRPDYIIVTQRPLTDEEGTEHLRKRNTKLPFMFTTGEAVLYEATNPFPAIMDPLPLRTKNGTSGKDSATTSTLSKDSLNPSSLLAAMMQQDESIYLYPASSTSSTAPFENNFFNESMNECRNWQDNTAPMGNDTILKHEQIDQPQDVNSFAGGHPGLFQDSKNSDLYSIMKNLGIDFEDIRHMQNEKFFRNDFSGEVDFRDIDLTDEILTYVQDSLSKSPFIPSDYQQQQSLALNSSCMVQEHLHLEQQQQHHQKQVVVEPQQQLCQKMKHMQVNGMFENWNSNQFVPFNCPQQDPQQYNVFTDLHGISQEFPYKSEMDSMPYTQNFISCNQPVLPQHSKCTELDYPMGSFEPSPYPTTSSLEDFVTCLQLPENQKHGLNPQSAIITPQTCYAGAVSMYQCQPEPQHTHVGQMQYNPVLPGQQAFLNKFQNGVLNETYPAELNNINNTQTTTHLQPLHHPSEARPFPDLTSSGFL
bovine MsrA act: activates bovine MsrA enzyme. activation, % at 10.6 µM. 360,000 compounds, 0.3% hits. purified bovine MsrA, absorbance read-out; in the data active means activation above about 7.5%;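 further: 0% = vehicle and 100% = reference activator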
TbMetRS inhib: blocks T. brucei methionyl-tRNA synthetase activity; purified T. brucei MetRS, ATP depletion, Kinase-Glo luminescence; inhibition, % at 11.9 µM; 360,000 compounds, 0.4% hits; AID 624268;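 active means inhibition above a per-plate cutoff of the control wells' mean inhibition plus 3 SD, cut at about 5.5% in these data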;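 further: 0% = DMSO wells median and 100% = median of wells with control inhibitor compound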
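Test system – parasite MetRS enzyme · Reagent – substrates ATP, L-methionine and bulk Escherichia coli tRNA · Doses – 11.9 µM compound single dose, 0.9% DMSO · Times – 15 min enzyme-compound preincubation, 2 h reaction, 10 min detection, 25 °C · Signal – Kinase-Glo luminescence, ATP depletion format · Controls – DMSO-only wells as low control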
* marks the source's active call; other numbers are inactive results; . = not tested or not shown. Shown are actives, neighbours in structure and some others; about 4.4% of the full set was active somewhere.

SMILES | AI-2 QS mod | HTR2A ag | MsrA inhibitor | AHR act | bovine MsrA act | TbMetRS inhib
Cc1oc(C)c2c(=O)ccc3c(c12)OC(N)=C(C#N)C3c1ccc(F)cc1 (centres undefined) | -1 | 0 | 1 | 3 | -5 | 0
Cc1nc(Nc2ccccc2)sc1-c1ccccc1 | -1 | -5 | 1 | 72* | -3 | 0
COc1cc(N/N=C/c2ccc(N(C)C)cc2)ncn1 | 17 | -5 | 4 | 79* | -4 | 0
O=Cc1ccc(/C=C2\c3ccccc3C(=O)N2c2ccccc2)o1 | . | . | 2 | . | . | .
COC(=O)c1ccc(/C=N/Nc2nc(-c3ccccc3)cs2)cc1 | 11 | 13 | 0 | 50* | -5 | 0
Clc1ccc(Cn2ccc(-c3ccc4c(c3)OCO4)n2)cc1Cl | -53 | 1 | 1 | 51* | -4 | 1
Cc1ccc(C(C)C)c(OCc2nc(-c3nonc3N)no2)c1 | -85* | 1 | 0 | 24 | -1 | 0
CCC(CNc1cc(OC)cc2cccnc12)NC1CCCCC1 (centres undefined) | 19 | -2 | 0 | 49* | 5 | 3
CCOC(=O)C1(C)CCCN(C(=O)CCc2ccccc2)C1 (centres undefined) | . | -1 | 0 | . | -2 | 0
CC(=O)OCC(=O)C1(O)CCC2C3CCC4=CC(=O)CCC4(C)C3(F)C(O)CC21C (centres undefined) | . | 2 | 0 | . | -5 | 0
COc1ccccc1C(CNc1nc(C(F)(F)F)nc2ccccc12)N(C)C (centres undefined) | 2 | -11 | 1 | 1 | -1 | 0
Fc1ccccc1/C=N/NC(=S)Nc1ccc(Cl)cc1Cl | 38 | -1 | -1 | 77* | -3 | -1
CCCCOC(=O)C1CN(c2ccccc2)N=C1C(C)=O (centres undefined) | 28 | -2 | 0 | 0 | -3 | 0
Fc1ccc(-[n+]2nc(Nc3ccccc3)sc2-c2c3ccccc3cc3ccccc23)cc1 | 8 | -14 | 0 | 20 | -2 | 0
CCOc1cc(-c2nc(-c3ccc(C)nc3OCC)no2)cc(OCC)c1OCC | 12 | 5 | 0 | 3 | -3 | 0
CC(=O)c1cccc(NC(=O)c2cccc3c(-c4cnn(C)c4)coc23)c1 | . | 10 | -1 | . | 0 | 0
O=C(N/C(=C\c1ccc([N+](=O)[O-])cc1)C(=O)N1CCOCC1)c1ccccc1 | 5 | 3 | 4.6* | 3 | -7 | -1
O=C(Nc1ccc(Cl)cc1)N1CCSC1=NCc1ccccc1 | 9 | 0 | 2 | -2 | -2 | 0
Cc1cccc(OCC(O)Cn2c(N3CCCCC3)nc3c2c(=O)n(C)c(=O)n3C)c1 (centres undefined) | -4 | 5 | -1 | 3 | -11 | -2
COc1ccc(Br)cc1/C=N/NC(=O)c1ccc(COc2ccc3c(c2)CCC3)o1 | 17 | 2 | 1 | 62* | -4 | -1
Cc1ccc(NC(=O)c2cccc(-n3cnnn3)c2)cc1Cl | . | -8 | -1 | 56* | -2 | 0
COc1cc(/C=N/NC(=O)C(Cc2c[nH]c3ccccc23)NC(=O)OCC(C)C)cc([N+](=O)[O-])c1OCc1ccccc1 (centres undefined) | 27 | 3 | 0 | 64* | -4 | 0
CC(C)N(Cc1ccccc1)C(=O)CN1C(=O)NC2(CCCC2)C1=O | . | 5 | 0 | 1 | -2 | 0
CC(C)(C)c1csc(NC(=O)c2ccccc2O)n1 | 4 | 5 | 1 | 0 | -3 | 0
CC1=NN(C(N)=S)C(=O)C1N=Nc1ccc(C)c(Br)c1 (centres undefined) | 8 | 10 | 1 | 58* | -1 | 5
SMILES | AI-2 QS mod | HTR2A ag | MsrA inhibitor | AHR act | bovine MsrA act | TbMetRS inhib
Cc1cnn(-c2nc(-c3cccs3)cc(C(F)(F)F)n2)c1 | 31 | 6 | 2 | 5 | -4 | 0
CC(C)Oc1ccc(S(=O)(=O)N2CCOCC2)cc1NC(=O)C(C)Oc1ccc(F)cc1 (centres undefined) | 4 | 2 | 0 | 3 | -1 | 0
Cc1ccc(S(=O)(=O)N2CCOCC2)cc1N/N=C(\C#N)c1nc2ccccc2[nH]1 | 17 | -1 | 0 | 59* | -6 | 0
Cc1ccc(N(C(=O)c2snc(C(N)=O)c2N)C(C(=O)NCC2CCCO2)c2ccc(C)o2)c(C)c1 (centres undefined) | -23 | 3 | -1 | 6 | 1 | 0
CCOC(=O)c1c(CN(C)C)n(C)c2ccc(OC(C)=O)cc12 | 11 | 5 | 1 | 2 | 2 | 0
O=c1[nH]c2ccccc2nc1-c1ccc(Cl)cc1 | 9 | 0 | -1 | 76* | -4 | 0
CCC(C)CN1C(=O)CSCC1(C)C(=O)NC(C)C (centres undefined) | . | -2 | 0 | . | . | 0
Cc1ccc(-c2cc(-c3ccc(F)cc3)n[nH]2)c(O)c1 | -26 | -6 | -1 | . | -6 | 1
Cn1c(CNc2ccccc2O)nc2ccccc21 | 4 | 1 | -1 | 76* | 1 | 0
Cc1ccc(Cn2c(C(C)Nc3nc(-c4ccc(F)cc4)cs3)nc3cc(Cl)c(Cl)cc32)cc1 (centres undefined) | 32 | 2 | 0 | 59* | -3 | 0
CCOC(=O)c1sc(N/N=C/c2ccccc2)nc1C | 10 | 1 | 1 | 61* | -4 | 0
CC(C)c1ccc(OCC(=O)NC2CC(C)(C)NC(C)(C)C2)c(Br)c1 | 14 | 4 | -1 | 1 | 0 | 0
O=C(COc1ccccc1)NCC(=O)Nc1ccc(S(=O)(=O)NCc2ccco2)cc1 | 26 | 3 | 0 | 19 | 0 | -1
Nc1[nH]n2c(=O)c3c(nc2c1N=Nc1ccc(Cl)cc1)CCCC3 | 14 | -6 | -1 | 57* | -2 | -1
COc1ccccc1N1CCN(c2ccc([N+](=O)[O-])cc2Cl)CC1 | 0 | 1 | 1 | -7 | -13 | 2
COc1ccc(Cl)cc1NS(=O)(=O)c1cccc(C(=O)NCC2(N(C)C)CCCCC2)c1 | 5 | -10 | 0 | . | 1 | 0
C/C(=N\NC(=O)c1cc(-c2ccc(Cl)s2)[nH]n1)c1ccncc1 | 14 | 4 | -1 | 50* | 0 | 0
NNC(=O)c1ccc(COc2ccc([N+](=O)[O-])cc2)o1 | 5 | -1 | 0 | 12 | -7 | -1
O=C(CCCCCn1c(=S)[nH]c2ccc(Br)cc2c1=O)NCC1CCCO1 (centres undefined) | -16 | 7 | 1 | 1 | -4 | 1
O=c1[nH]c2cc3c(cc2cc1CN(Cc1cccnc1)C(=S)NCc1ccco1)OCO3 | 23 | -4 | 3 | 66* | -4 | 0
COc1cc2c(cc1NCc1ccccn1)oc1ccccc12 | 21 | 14 | 1 | 63* | -6 | 0
O=C(Nc1ccc(-c2nc3cccnc3s2)cc1)c1cccnc1Cl | 7 | 7 | 3 | 23 | -3 | 0
Cn1c(CNc2ccc(F)cc2)nc2ccccc21 | -1 | 7 | 0 | . | -6 | -1
NC(=O)CN(C/C=C/c1ccccc1)C/C=C/c1ccccc1 | 41 | -1 | 0 | 55* | -4 | -1
